# From publication PMC4403237 (European journal of medicinal chemistry, 2014)
# How the values were obtained:
# [1] = tested on: Detroit 551 human skin fibroblast cell line; experiment: MTT cell viability assay, Detroit 551; type: cell-based; conditions: Detroit 551, 48 h, read-out: IC50 Detroit551
# Outline: (§1)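 Logarithmically growing cells were used: HL-60 and NCI-H460 in RPMI-1640 with 10% FBS and L-glutamine; Hep3B in DMEM/F12 with 10% FBS; Detroit 551 in DMEM with 10% FBS and L-glutamine. Cells were exposed to a range of test compound concentrations or DMSO vehicle for 48 h at 37 °C, then incubated with MTT (1 mg/mL in PBS) for 2 h. Absorbance was read at 570 nm, corrected at 630 nm.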
# [2] = tested on: HL-60 human leukemia cell line; experiment: MTT cell viability assay, HL-60; type: cell-based; conditions: HL-60, 48 h, read-out: IC50 HL-60
# Outline: as §1
# [3] = tested on: Hep3B human hepatoma cell line; experiment: MTT cell viability assay, Hep3B; type: cell-based; conditions: 48 h, read-out: IC50 Hep3B
# Outline: as §1
# [4] = tested on: NCI-H460 non-small cell lung cancer cell line; experiment: MTT cell viability assay, NCI-H460; type: cell-based; conditions: Homo sapiens, NCI-H460, 48 h, read-out: IC50 NCI-H460
# Outline: as §1
# [5] = tested on: MDA-MB-435 melanoma; experiment: NCI-60 screen, MDA-MB-435; type: cell-based, human
# [6] = tested on: K562 leukemia; experiment: NCI-60 screen, K562; type: cell-based, human
# [7] = tested on: SW-620 colon cancer; experiment: NCI-60 screen, SW-620; type: cell-based, human
# [8] = tested on: NCI-60 human cancer cell line panel; experiment: NCI-60 human cancer cell line panel screen; type: cell-based; conditions: NCI-60 panel mean
# [9] = tested on: M14 melanoma; experiment: NCI-60 screen, M14; type: cell-based, human
# [10] = tested on: Hep3B cells; experiment: Western blot of caspase and PARP cleavage in Hep3B cells; type: cell-based, human; conditions: 48 h treatment
# [11] = tested on: NCI-H522 non-small cell lung cancer; experiment: NCI-60 screen, NCI-H522; type: cell-based, human; conditions: NCI-522 non-small cell lung cancer
# [12] = tested on: Hep3B cells; experiment: Cell cycle distribution by flow cytometry in Hep3B cells; type: cell-based, human; conditions: 24 h
# Outline: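 Hep3B cells were treated for 24 h with DMSO vehicle, test compound at 0.1, 0.3, 1 or 3 μM, or 1 μM reference antimitotics (vinblastine, colchicine, paclitaxel). Cells were stained with propidium iodide and analysed by flow cytometry. Data are mean ± SEM of three independent experiments.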
# [13] = tested on: Hep3B cells; experiment: In vivo; type: cell-based, human; conditions: 1 μM, 24 h
# Outline: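 Hep3B cells were treated for 24 h with DMSO vehicle, 1 μM test compound, or 1 μM reference antimitotics. Cells were washed in ice-cold PBS and lysed 5 min at 37 °C in hypotonic buffer (20 mM Tris-HCl pH 6.8, MgCl2, EGTA, 0.5% IGEPAL, protease inhibitors), then spun 15,000 ×g for 10 min at 25 °C. Supernatant (soluble) and sonicated pellet (polymerized) fractions were western-blotted for α-tubulin, β-tubulin and β-actin.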
# [14] = tested on: SR leukemia; experiment: NCI-60 screen, SR; type: cell-based, human
# [15] = tested on: Hep3B xenograft; experiment: Hep3B xenograft nude mice model; type: in vivo, Balb/c nude mice
# Outline: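 Male Balb/c nude mice (4–6 weeks, 18–20 g, SPF) received 2 × 10^6 Hep3B cells s.c. in the right flank. At tumor volume >100 mm3 (day 0), mice were grouped (n = 8). The water-soluble phosphate prodrug was given i.v. at 10, 20 or 40 mg/kg, five days/week for 3 weeks; doxorubicin i.v. served as reference. Tumor size (length × width² × 0.5) and body weight were recorded every 7 days to day 21; T/C was calculated.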
Compound,IC50 [2] [nM],IC50 [3] [nM],IC50 [4] [nM],IC50 [1] [nM],other results
"COc1cccc(-c2cc(=O)c3c(C)cc(C)nc3[nH]2)c1 [6c, 2-(3-Methoxyphenyl)-5,7-dimethyl-1,8-naphthyridin-4(1H)-one]",330,730,750,> 50000,
"Cc1cnc2[nH]c(-c3cccc(O)c3)cc(=O)c2c1 [7b, 2-(3-Hydroxyphenyl)-6-methyl-1,8-naphthyridin-4(1H)-one]",80,440,450,> 2500,
"Cc1cc(C)c2c(=O)cc(-c3cccc(O)c3)[nH]c2n1 [7c, 2-(3-Hydroxyphenyl)-5,7-dimethyl-1,8-naphthyridin-4(1H)-one]",290,680,1300,> 100000,
"O=c1cc(-c2cccc(O)c2)[nH]c2ncc(Cl)cc12 [7d, 6-Chloro-2-(3-hydroxyphenyl)-1,8-naphthyridin-4(1H)-one]",110,340,200,> 100000,
"O=c1cc(-c2cccc(O)c2)[nH]c2ncc(F)cc12 [7e, 6-Fluoro-2-(3-hydroxyphenyl)-1,8-naphthyridin-4(1H)-one]",140,380,700,> 100000,
"O=c1cc(-c2cccc(F)c2)[nH]c2nccc(O)c12 [7f, 2-(3-Fluorophenyl)-5-hydroxy-1,8-naphthyridin-4(1H)-one]",820,1820,2480,> 100000,
"O=c1cc(-c2cccc(F)c2)[nH]c2ncc(O)cc12 [7g, 2-(3-Fluorophenyl)-6-hydroxy-1,8-naphthyridin-4(1H)-one]",80,160,860,> 100000,
"O=c1cc(-c2cccc3ccccc23)[nH]c2ncc(O)cc12 [7h, 6-Hydroxy-2-(naphthalen-1-yl)-1,8-naphthyridin-4(1H)-one]",480,460,1340,> 100000,
"O=c1cc(-c2csc3ccccc23)[nH]c2ncc(O)cc12 [7i, 2-(Benzo[b]thiophen-3-yl)-6-hydroxy-1,8-naphthyridin-4(1H)-one]",570,1070,390,10000,
"Cc1ccnc2[nH]c(-c3cccc(OP(=O)(O)O)c3)cc(=O)c12 [compound 11, 3-(5-Methyl-4-oxo-1,4-dihydro-1,8-naphthyridin-2-yl)phenyl dihydrogen phosphate]",,,,,"Hep3B inhibitory activity compared with doxorubicin ([15]; i.v. 20 mg/kg): exceeded that of 5 mg/kg doxorubicin; Hep3B tumor weight ([15]; i.v. 40 mg/kg): 78.6 % of the control; body weight changes ([15]; i.v. 10, 20, 40 mg/kg, during antitumor evaluation): no significant body weight changes; inhibition of Hep3B tumor growth ([15]; i.v. 10, 20 and 40 mg/kg/day, five days per week, three weeks): dose- and time-dependent inhibition of Hep3B tumor growth"

# The next lines start with results.
IC50 [2] [nM],IC50 [3] [nM],IC50 [4] [nM],Compound,IC50 [1] [nM],other results
30,130,180,"COc1cccc(-c2cc(=O)c3c(C)ccnc3[nH]2)c1 [6a, 2-(3-Methoxyphenyl)-5-methyl-1,8-naphthyridin-4(1H)-one]",> 5000,
60,120,140,"COc1cccc(-c2cc(=O)c3cc(C)cnc3[nH]2)c1 [6b, 2-(3-Methoxyphenyl)-6-methyl-1,8-naphthyridin-4(1H)-one]",> 2500,
30,100,100,"COc1cccc(-c2cc(=O)c3cc(Cl)cnc3[nH]2)c1 [6d, 6-Chloro-2-(3-methoxyphenyl)-1,8-naphthyridin-4(1H)-one]",> 50000,
70,200,240,"COc1cccc(-c2cc(=O)c3cc(F)cnc3[nH]2)c1 [6e, 6-Fluoro-2-(3-methoxyphenyl)-1,8-naphthyridin-4(1H)-one]",> 5000,
20,20,50,"COc1cnc2[nH]c(-c3cccc(F)c3)cc(=O)c2c1 [6g, 2-(3-Fluorophenyl)-6-methoxy-1,8-naphthyridin-4(1H)-one]",> 10000,
40,50,850,"COc1cnc2[nH]c(-c3cccc4ccccc34)cc(=O)c2c1 [6h, 6-Methoxy-2-(naphthalen-1-yl)-1,8-naphthyridin-4(1H)-one]",> 25000,
40,90,160,"COc1cnc2[nH]c(-c3csc4ccccc34)cc(=O)c2c1 [6i, 2-(Benzo[b]thiophen-3-yl)-6-methoxy-1,8-naphthyridin-4(1H)-one]",> 10000,
30,170,200,"Cc1ccnc2[nH]c(-c3cccc(O)c3)cc(=O)c12 [7a, 2-(3-Hydroxyphenyl)-5-methyl-1,8-naphthyridin-4(1H)-one]",> 50000,"logGI50 [5]: less than −7.00; logGI50 [6]: less than −7.00; logGI50 [7]: less than −7.00; average logGI50 (MID) [8]: −6.30; logGI50 [9]: less than −7.00; cleavage of caspases and PARP [10]: concentration-dependent increase in the cleavage of caspase-8, -9, -3, and PARP; logGI50 [11]: less than −7.00; cell population at G2/M phase ([12]; 0.1-3 μM): significant cell population accumulation at G2/M phase in a concentration-dependent manner; sub-G1 phase population [12]: predominant increase in sub-G1 phase; tubulin content in cytoskeleton (polymerized) fraction [13]: decreased both α-tubulin and β-tubulin contents in the cytoskeleton fraction; logGI50 [14]: less than −7.00"
2,500,5,"CC(=O)O[C@H]1C(=O)[C@@]2(C)[C@H]([C@H](OC(=O)c3ccccc3)[C@]3(O)C[C@H](OC(=O)[C@H](O)[C@@H](NC(=O)c4ccccc4)c4ccccc4)C(C)=C1C3(C)C)[C@]1(OC(C)=O)CO[C@@H]1C[C@@H]2O [Taxol, reference compound]",,
